Test [1] addresses T1, Peroxisome proliferator-activated receptor alpha (Homo sapiens) (UniProt Q07869).
T1 sequence (whole entry): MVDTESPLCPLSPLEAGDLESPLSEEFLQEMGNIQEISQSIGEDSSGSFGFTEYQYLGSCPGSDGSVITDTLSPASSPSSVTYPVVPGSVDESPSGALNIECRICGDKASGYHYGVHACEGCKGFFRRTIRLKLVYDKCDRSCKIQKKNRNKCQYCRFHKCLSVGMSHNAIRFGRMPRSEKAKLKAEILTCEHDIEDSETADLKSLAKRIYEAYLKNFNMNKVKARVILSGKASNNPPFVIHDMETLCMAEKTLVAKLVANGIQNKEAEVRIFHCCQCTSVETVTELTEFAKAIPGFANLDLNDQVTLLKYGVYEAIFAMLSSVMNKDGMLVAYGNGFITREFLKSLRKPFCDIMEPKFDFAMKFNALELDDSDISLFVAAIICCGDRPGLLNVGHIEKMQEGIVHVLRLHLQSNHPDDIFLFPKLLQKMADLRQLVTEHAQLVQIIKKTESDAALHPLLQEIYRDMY
The test is described as follows: Agonist activity at human PPARalpha at 10 uM after 22 to 24 hrs by luciferase reporter gene assay. Put shortly: (§1)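 hPPARα luciferase reporter cells; read-out via oxyluciferin production. […] Fold-induction over DMSO control ± S.E. (n = 3), single experiment.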

The target of test [2] is T1, Peroxisome proliferator-activated receptor alpha (Homo sapiens). The test is described as follows: Agonist activity at human PPARalpha at 5 uM after 22 to 24 hrs by luciferase reporter gene assay. The method in brief: as §1
Test [3] deals with T2, Peroxisome proliferator-activated receptor delta (Homo sapiens, UniProt Q03181).
T2 sequence (Q03181 whole entry): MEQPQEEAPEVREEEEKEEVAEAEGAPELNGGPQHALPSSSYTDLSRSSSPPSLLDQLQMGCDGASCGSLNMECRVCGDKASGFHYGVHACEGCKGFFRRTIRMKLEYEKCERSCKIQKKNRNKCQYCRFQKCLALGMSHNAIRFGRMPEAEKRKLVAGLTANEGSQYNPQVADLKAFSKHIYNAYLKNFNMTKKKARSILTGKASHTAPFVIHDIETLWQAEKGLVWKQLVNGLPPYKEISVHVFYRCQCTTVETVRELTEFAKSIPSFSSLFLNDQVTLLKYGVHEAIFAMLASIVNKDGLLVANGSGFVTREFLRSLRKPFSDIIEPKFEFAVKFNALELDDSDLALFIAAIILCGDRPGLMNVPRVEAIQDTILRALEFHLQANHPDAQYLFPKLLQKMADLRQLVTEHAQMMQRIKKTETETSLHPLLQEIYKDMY
The test is described as follows: Agonist activity at human PPARdelta after 22 to 24 hrs by luciferase reporter gene assay.

In test [4] the target is T3, Peroxisome proliferator-activated receptor gamma (Homo sapiens, UniProt P37231).
T3 sequence (P37231 whole entry): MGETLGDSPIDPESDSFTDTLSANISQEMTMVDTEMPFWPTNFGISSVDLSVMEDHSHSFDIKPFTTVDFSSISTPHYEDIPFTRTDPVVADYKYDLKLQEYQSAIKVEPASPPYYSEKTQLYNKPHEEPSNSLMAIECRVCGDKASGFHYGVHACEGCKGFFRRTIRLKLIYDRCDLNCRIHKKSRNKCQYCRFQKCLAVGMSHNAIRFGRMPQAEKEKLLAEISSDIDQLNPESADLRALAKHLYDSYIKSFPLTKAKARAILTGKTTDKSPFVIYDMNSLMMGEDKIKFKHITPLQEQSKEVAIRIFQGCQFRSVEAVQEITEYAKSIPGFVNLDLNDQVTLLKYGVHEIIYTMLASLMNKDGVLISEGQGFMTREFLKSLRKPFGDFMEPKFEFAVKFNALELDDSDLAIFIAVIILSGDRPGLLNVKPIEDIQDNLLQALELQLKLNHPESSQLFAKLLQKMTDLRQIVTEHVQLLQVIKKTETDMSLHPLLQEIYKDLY
The test is described as follows: Agonist activity at human PPARgamma after 22 to 24 hrs by luciferase reporter gene assay. The method in brief: (§2)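 Human PPAR luciferase reporter cell lines; luciferase read-out through oxyluciferin production. 10-point dose-response in triplicate, single experiment, giving EC50.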

For test [5], the target named is T1, Peroxisome proliferator-activated receptor alpha (Homo sapiens). The test is described as follows: Agonist activity at human PPARalpha after 22 to 24 hrs by luciferase reporter gene assay relative to GW590735. Put shortly:
as §2

The target of test [6] is T4, Peroxisome proliferator-activated receptor alpha (Homo sapiens, UniProt Q07869).
T4 sequence (Q07869 whole entry): T1 sequence (whole entry)
The test is described as follows: Agonist activity at human PPARalpha after 22 to 24 hrs by luciferase reporter gene assay. The method in brief:
as §2

The target in test [7] is T4, Peroxisome proliferator-activated receptor alpha. The test is described as follows: Agonist activity at PPARalpha (unknown origin) expressed in reporter combo cells after 36 hrs by dual luciferase reporter gene assay. Format: cell-based. Put shortly: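 Human PPARα luciferase reporter cell line. Luciferase activity was read indirectly as oxyluciferin production. EC50 came from a 10-point dose-response, dosed in triplicate in a single experiment. In the initial screen, agonism was expressed as fold-induction over the DMSO control (n = 3) at 5 and 50 μM.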

A further test is filed under the species Homo sapiens. The test is described as follows: Antimigratory activity in HRCEC after 10 to 24 hrs by wound healing assay. Format: functional. Put shortly:
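Wound healing (scratch) assay in human retinal capillary endothelial cells, closure assessed at 10 h and 24 h incubation. Performed three times in triplicate; mean ± S.D.; Student's t-test.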

The target in test [8] is T5, Peroxisome proliferator-activated receptor alpha (Mus musculus) (UniProt P23204).
T5 sequence (whole entry): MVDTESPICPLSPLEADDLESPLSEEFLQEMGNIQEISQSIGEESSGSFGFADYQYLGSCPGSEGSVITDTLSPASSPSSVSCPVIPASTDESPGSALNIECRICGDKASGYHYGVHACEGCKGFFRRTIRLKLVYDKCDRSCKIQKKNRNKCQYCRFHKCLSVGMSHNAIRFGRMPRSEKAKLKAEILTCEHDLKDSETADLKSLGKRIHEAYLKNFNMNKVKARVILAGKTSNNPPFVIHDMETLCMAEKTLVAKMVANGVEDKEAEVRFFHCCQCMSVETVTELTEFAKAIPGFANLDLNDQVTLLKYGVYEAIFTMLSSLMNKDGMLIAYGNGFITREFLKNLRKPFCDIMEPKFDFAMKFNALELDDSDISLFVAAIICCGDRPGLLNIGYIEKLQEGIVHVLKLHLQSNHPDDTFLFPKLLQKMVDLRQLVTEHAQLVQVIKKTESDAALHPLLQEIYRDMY
The test is described as follows: Agonist activity at PPARalpha in C57BL/6N mouse assessed as upregulation of Cpt1a gene expression at 10 to 100 uM after 24 hrs by RT-PCR method. Put shortly:
(§3)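 Mouse 661W cells treated for 24 h; target mRNA quantified by RT-PCR (n = 6). Reported as mean ± S.D.; group differences tested with Student's t-test.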

Test [9] has as its target T5, Peroxisome proliferator-activated receptor alpha (Mus musculus). The test is described as follows: Agonist activity at PPARalpha in C57BL/6N mouse assessed as upregulation of Slc25a20 gene expression at 10 to 100 uM after 24 hrs by RT-PCR method. The method in brief: as §3
The target is the same in test [10]. The test is described as follows: Agonist activity at PPARalpha in C57BL/6N mouse assessed as upregulation of Acadm gene expression at 10 to 100 uM after 24 hrs by RT-PCR method. Put shortly:
as §3

Test [11] has the same target. The test is described as follows: Agonist activity at PPARalpha in C57BL/6N mouse assessed as upregulation of PPARalpha protein expression after 24 hrs by Western blot method. The method in brief: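 Mouse 661W cells exposed for 24 h. PPARα protein detected by Western blot and quantified by densitometry. Experiments performed three times in triplicate; mean ± S.D.; Student's t-test.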

The target is the same in test [12]. The test is described as follows: Agonist activity at PPARalpha in C57BL/6N mouse assessed as upregulation of Fabp3 gene expression at 10 to 100 uM after 24 hrs by RT-PCR method. Put shortly:
as §3

Activity calls are given as the source filed them. The rule behind the calls is not given here. Some results are limits rather than exact numbers.

For `CC(C)(Oc1cccc(NCc2ccc(OCc3ccccc3)cc2)c1)C(=O)O`, the result in test [1] was Active. The result in [2] was inactive.

For `CC(C)(Oc1cccc(NCc2ccc(OCc3ccc(Cl)cc3)cc2)c1)C(=O)O`, in [1], the outcome was Active. The outcome in test [2] was inactive.

For the compound `COc1ccc(COc2ccc(CNc3cccc(OC(C)(C)C(=O)O)c3)cc2)cc1`, in test [1], the result was Active. The results for the EC50 in test [3] and in test [4] were 38.6 µM and 18.3 µM, respectively. Moreover, the outcome in test [2] was inactive.

`O=C(O)c1cccc(NCc2ccc(OCc3ccc(Cl)cc3Cl)cc2)c1`: the outcome in test [2] was Active.

Consider `COc1ccc(COc2ccc(CNc3cccc(C(=O)O)c3)c(OCc3ccc(OC)cc3)c2)cc1`, for which the EC50 in test [3] is over 100 µM; in test [6], 5.1 µM; in test [4] it was over 100 µM. The compound further registered a fold change (FC) in test [5] of 1.1.

Consider `CC(C)(Oc1cccc(NCc2ccc(OCc3cc(F)cc(F)c3)cc2)c1)C(=O)O`, for which, in test [1], the result was Active. The outcome in test [2] was inactive.

On to `COc1ccc(COc2ccc(CNc3cccc(OC(C)(C)C(=O)O)c3)c(OCc3ccc(OC)cc3)c2)cc1`, for which the EC50 in [3] turned out to be 8.9 µM; in test [6], 2.1 µM; in [4] it was 5.6 µM. For the same compound, in test [5], the fold change (FC) came out at 1.4.

Consider `Cc1c(Cl)ccc2c(C(=O)O)cc(-c3ccccc3)nc12`, for which the EC50 in test [7] was in the range of 25 to 50 µM.

As for `O=C(O)c1cccc(NCc2ccc(OCc3ccc(Cl)cc3)cc2)c1`, the result in test [1] and in [2] was Active.

Take `O=C(O)c1cccc(NCc2ccc(OCc3ccccc3)cc2)c1`: the result in test [1] and in test [2] was Active.

For `COc1ccc(COc2ccc(CNc3cccc(C(=O)O)c3)cc2)cc1`, the EC50 in [3] and in test [4] was over 100 µM each time. Moreover, the Activity entry (in the test listed under Homo sapiens; in [11]) was “Dose-dependent effect” throughout. Further, the result in [8], in [9], in test [10] and in test [12] was Active.

For `O=C(O)c1cccc(NCc2ccc(OCc3ccc([N+](=O)[O-])cc3)cc2)c1`, in test [2], the outcome was Active.

For the compound `O=C(O)c1cccc(NCc2ccc(OCc3cc(F)cc(F)c3)cc2)c1`, the outcome in [1] and in test [2] was Active.

The values are drawn from ChEMBL document CHEMBL4229390, “Structure-guided evolution of a 2-phenyl-4-carboxyquinoline chemotype into PPARα selective agonists: New leads for oculovascular conditions” (Bioorg Med Chem Lett, 2018).
